Laboratory results reported in the EternaBench riboswitch data.

Tests used:
[1] = test system: MS2 coat protein; assay: apparent Kd, MS2 coat protein; higher = weaker binding; RNA-MaP array; tryptophan 2.4 mM where present
Summary of the method: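 Stalled E. coli RNA polymerase transcribed each design on Illumina sequencing-chip clusters. The clusters were titrated with SNAP-549-labelled MS2 coat protein, starting at 0.7 or 1.5 nM and doubling up to 3 µM, first without ligand and then with constant ligand, in 100 mM Tris-HCl pH 7.5, 80 mM KCl, 4 mM MgCl2, BSA, DTT, yeast tRNA and Tween-20. Green signal was normalised to red-channel RNA signal and to the control-cluster median Fmax. The apparent Kd is the median of filtered binding-curve fits made for each cluster.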

[2] = test system: MS2 coat protein; assay: apparent Kd, MS2 coat protein; higher = weaker binding; RNA-MaP array
Summary of the method: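 RNA designs were transcribed from sequenced DNA templates on an Illumina sequencing chip and then incubated at room temperature with fluorescently labeled MS2 coat protein at 1.5 nM to 3 μM, with or without input ligand, in Tris-HCl pH 7.5 buffer containing KCl, MgCl2, BSA, DTT, tRNA and Tween20. Incubation lasted 0.8–1.5 h at the lowest protein concentrations and 10–20 min at the highest. Apparent Kd is the median of binding-curve fits made for each cluster. Designs measured on fewer than 10 clusters were excluded.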

[3] = designed as: ON switch for tryptophan, no ligand
[4] = ligand present: tryptophan, designed as: ON switch for tryptophan
[5] = designed as: OFF switch for tryptophan, no ligand
[6] = ligand present: tryptophan, designed as: OFF switch for tryptophan
[7] = designed as: OFF switch for flavin mononucleotide, no ligand
[8] = ligand present: flavin mononucleotide, designed as: OFF switch for flavin mononucleotide
[9] = designed as: ON switch for theophylline, no ligand
[10] = ligand present: theophylline, designed as: ON switch for theophylline
[11] = designed as: ON switch for flavin mononucleotide, no ligand
[12] = ligand present: flavin mononucleotide, designed as: ON switch for flavin mononucleotide

“GGGACAUGAGGAUCACCCAUGUACCGGUCCCGAGGACCGGUACGGCCGCCACUCGAUGACCUCAUAGUCUGCCUGAGCAGCAGAC” was tested, and the “apparent Kd” value [1, 3] was 41.3 nM and the “apparent Kd” value [1, 4] was 119 nM.
In the case of “UUCUUUAAGUCGGCCGCCACUGAAACAUGAGGAUCACCCAUGUAAAUUUGGGAGUAGUUAUAUUACAGGACCGGGACUAUAGUAA”, the “apparent Kd” value [1, 5] is reported as 41.5 nM and the “apparent Kd” value [1, 6] is reported as 83 nM.
In the case of “GGCACAUAGUCGGCCGCCACUAGUGGGAAAUGGGAGAACAUGAGGAUCACCCAUGUAGCGUAGCCUAGGACCGGGACUAUGUGCC”, the “apparent Kd” value [1, 5] is reported as 160 nM and the “apparent Kd” value [1, 6] is reported as 156 nM.
“CAUGGCUGUGCGGCCGCCACUGGCUCAUCCUGCAUUACAUGAGGAUCACCCAUGUUGCGGCCUCCCAGGACCGGGCAUAGCCUGA” was tested, and the “apparent Kd” value [1, 3] was 300 nM and the “apparent Kd” value [1, 4] was 139 nM.
With “UGUGUAAUUGUCUGGUAGAUUUAUUUUUUUCGAGGACCGGUACGGCCGCCACUCGUUAUUUACAUGAGGAUCACCCAUGUUAGCU” the “apparent Kd” value [1, 5] was 12.9 nM and the “apparent Kd” value [1, 6] was 12.9 nM.
For “GGAUGGGUGGAAGGAUAUGAGCCCAGGACAUGAGGAUCACCCAUGUGUAGUUCAGUCUCUAAUUCUCAGAAGGUCCAGAUUCUA”, the “apparent Kd” value [2, 7] was 18.1 nM and the “apparent Kd” value [2, 8] was 21.5 nM.
In the case of “AAAUUAAUCAGAGGAUAUAGACAUGAGGAUCACCCAUGUACCAAAAUCGCGAAGAAGGAUCCGUGCUAGAAGGCAGAAUACAUA”, the “apparent Kd” value [2, 7] is reported as 10.3 nM and the “apparent Kd” value [2, 8] is reported as 8.65 nM.
“ACCUCAAUGGAUGAUACCAGCUCAAGGACGAACAUGAGGAUCACCCAUGUGACGUGGUGUAGCCCUUGGCAGCAUACUGACACCU” was tested, and the “apparent Kd” value [2, 9] was 39.4 nM and the “apparent Kd” value [2, 10] was 21.3 nM.
For “UGUACAUGAGGAUCACCCAUGUUUGUAUCUUUAUCCGCGCGCAGAAGGUAGCCCAUGGAGACAGCUAAGGAUAUGCGUCACAUA”, the “apparent Kd” value [2, 7] was 21.5 nM and the “apparent Kd” value [2, 8] was 8.83 nM.
For “UUUUUUUAACAGAAGGACAGACAUAUGAGGGACAUGAGGAUCACCCAUGUGUGCUCGCGUAGGCUGUAGGAUAUGUAGUGCUGG”, the “apparent Kd” value [2, 7] was 11.2 nM and the “apparent Kd” value [2, 8] was 8.19 nM.
In the case of “CACGAGAACACUCAGGAUAUGACAAACAAGACAUGAGGAUCACCCAUGUGAAAUUACGGGUGCAAACAGAAGGGAGAAACUUACAC”, the “apparent Kd” value [2, 11] is reported as 48.6 nM and the “apparent Kd” value [2, 12] is reported as 47.5 nM.
“AGGUCCGGAGAGAAGGCCGACUUUGUAAUACACGGAGGAUAUCUACCACAUGAGGAUCACCCAUGUCCACACCGCAAGUUGUAA” was tested, and the “apparent Kd” value [2, 11] was 15 nM and the “apparent Kd” value [2, 12] was 10.8 nM.
For “CUGGUUGCCGGUUGCGACACAUGAGGAUCACCCAUGUAUACCGAGGAUAUGUGGAGCUGUAGAUGACAGAAGGCGGUGAGUAUC”, the “apparent Kd” value [2, 11] was 53.7 nM and the “apparent Kd” value [2, 12] was 38.1 nM.
For “CCGUAUCCGUAGGAUAUCGACACGAGUCACGUGCGAGAAGGACGGACAUGAGGAUCACCCAUGUAUGCUUCGUG”, the “apparent Kd” value [2, 7] was 22.6 nM and the “apparent Kd” value [2, 8] was 48.4 nM.
“CCAUGCGAUAUAGUGAUACAUGAGGAUCACCCAUGUAAAGUGAGAAGGCCAAAUUAAUACUAAGUGGAGGAUAUCAUCGUGAGC” was tested, and the “apparent Kd” value [2, 11] was 53 nM and the “apparent Kd” value [2, 12] was 20.7 nM.
With “CACGAUACUACAGGAUAUGCCGGUUACCAAUCUGCAGAAGGGUAGAUUAGUCUAACAUGAGGAUCACCCAUGUACCUCUCAUGU” the “apparent Kd” value [2, 7] was 208 nM and the “apparent Kd” value [2, 8] was 248 nM.
For “UAGCUGCUUCAGAAGGCCGUUGGGUGAAAACGCUCCGGGUGCCACAUGAGGAUCACCCAUGUUUCGGAGGAUAUGAAAGCAUCC”, the “apparent Kd” value [2, 7] was 47.8 nM and the “apparent Kd” value [2, 8] was 201 nM.
With “GGCUAACAUGAGGAUCACCCAUGUAUUGAUACCAGUAUUUGAAAAUACCCUUGGCAGCAAAUGAAGAGCGUAGCAGGGUCGAUUA” the “apparent Kd” value [2, 9] was 11.3 nM and the “apparent Kd” value [2, 10] was 16.8 nM.
“AACCACAUGAGGAUCACCCAUGUGACCGCUCGAGGACCGGUACGGCCGCCACUCGUGGAGGGACUUAUGCGUUAUCCGGGUAAAU” was tested, and the “apparent Kd” value [2, 3] was 19.4 nM and the “apparent Kd” value [2, 4] was 22.6 nM.
For “ACUCUAGAAUAGAAGGCCUGAGGAAGUAGUAAAGGAGGAUAUAUCAUACGAAAUUCACAUGAGGAUCACCCAUGUUGCGCAGAC”, the “apparent Kd” value [2, 11] was 21.2 nM and the “apparent Kd” value [2, 12] was 12.4 nM.
With “UAGAGCUCGCAAGGAUAUAACGCACAGAAACAUGAGGAUCACCCAUGUGGAAAGGAUCAACGUCGUUAGAAGGUGCAGAAAUAU” the “apparent Kd” value [2, 11] was 47.4 nM and the “apparent Kd” value [2, 12] was 22 nM.
For “GGGCGACUGCAAGGAUAUCUCGAAGUGAGUGGCAGAGAAGGUGCACGUACAUGAGGAUCACCCAUGUGAACUUAUUGGUCAAGG”, the “apparent Kd” value [2, 7] was 25.2 nM and the “apparent Kd” value [2, 8] was 21.9 nM.
In the case of “GCUCAUUGCGAGGAUAUUGGAAGAGUGUAAACUCAAGAAGGCGCAACAUGAGGAUCACCCAUGUGAACCCAAAU”, the “apparent Kd” value [2, 7] is reported as 7.91 nM and the “apparent Kd” value [2, 8] is reported as 14 nM.
In the case of “CUGAGCAAAGGAUAUACUAAUUGUGAGUGACCCAGUUAACGACAUGAGGAUCACCCAUGUAGAAGGUUGGAACA”, the “apparent Kd” value [2, 7] is reported as 26.4 nM and the “apparent Kd” value [2, 8] is reported as 24.6 nM.
With “AACGGUGCGCGAGGAUAUCACGUACCAAGAGGAUGAGAAGGCGCGCGUACAGGUUGGUGAACAUGAGGAUCACCCAUGUGGUAC” the “apparent Kd” value [2, 7] was 99.5 nM and the “apparent Kd” value [2, 8] was 87.2 nM.
